Data reported in ChEMBL document CHEMBL4390647, “Efficient click chemistry towards novel 1H-1,2,3-triazole-tethered 4H-chromene-d-glucose conjugates: Design, synthesis and evaluation of in vitro antibacterial, MRSA and antifungal activities” (Eur J Med Chem, 2019).
≈ marks a conversion by molar mass, not a printed value.

Columns and labels:
[1] = test system: Aspergillus flavus; assay: Antifungal activity against Aspergillus flavus ATCC 204304 measured after 72 hrs by agar dilution method; format: functional; details: ATCC 204304, 72 h
Method in brief: (§1)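 Agar dilution on Sabouraud dextrose agar, with compounds at […] to 0.78 μM in twofold steps. Fungal suspensions at 10 CFU/mL as printed were applied to the compound-containing plates. Incubation at 35°C; MIC read after 72 h. Three experiments.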

[2] = test system: Candida albicans; assay: Antifungal activity against Candida albicans NCIM3471 by standard agar method; format: functional
[3] = test system: Aspergillus niger; assay: Antifungal activity against Aspergillus niger NCIM1196 by standard agar method; format: functional
[4] = test system: Saccharomyces cerevisiae; assay: Antifungal activity against Saccharomyces cerevisiae SH 20 after 72 hrs by agar dilution method; format: functional; details: SH 20, 72 h; method in brief: as §1
[5] = test system: Candida albicans; assay: Antifungal activity against Candida albicans ATCC 7754 after 72 hrs by agar dilution method; format: functional; details: ATCC 7754, 72 h; method in brief: as §1
[6] = test system: Aspergillus niger; assay: Antifungal activity against Aspergillus niger ATCC 439 measured after 72 hrs by agar dilution method; format: functional; details: ATCC 439, 72 h; method in brief: as §1
[7] = test system: Klebsiella pneumoniae; assay: Antibacterial activity against measured after Klebsiella pneumoniae ATCC 4352 measured after 18 to 20 hrs by microbroth dilution method; format: functional
Method in brief: (§2)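 Inoculum from a 4–6-h broth adjusted to 0.5 McFarland, final 5 × 10⁵ CFU/mL. Incubation at 35°C for 18–20 h. MIC taken as the lowest concentration giving complete inhibition of visible growth; three experiments.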

[8] = test system: Pseudomonas aeruginosa; assay: Antibacterial activity against Pseudomonas aeruginosa […] measured after 18 to 20 hrs by microbroth dilution method; format: functional; method in brief: as §2
[9] = test system: Escherichia coli; assay: Antibacterial activity against Escherichia coli ATCC 25922 measured after 18 to 20 hrs by microbroth dilution method; format: functional; method in brief: as §2
[10] = test system: Staphylococcus aureus; assay: Antibacterial activity against Staphylococcus aureus ATCC 11632 after 18 to 20 hrs by microbroth dilution method; format: functional; method in brief: as §2
[11] = test system: Bacillus subtilis; assay: Antibacterial activity against Bacillus subtilis ATCC 11774 after 18 to 20 hrs by microbroth dilution method; format: functional; method in brief: as §2
[12] = test system: Staphylococcus aureus; assay: Antibacterial activity against Staphylococcus aureus MRSA198 clinical isolate-2 measured after 18 to 20 hrs by microbroth dilution method; format: functional; details: MRSA198 isolate-2
[13] = test system: Staphylococcus epidermidis; assay: Antibacterial activity against Staphylococcus epidermidis ATCC 12228 after 18 to 20 hrs by microbroth dilution method; format: functional; method in brief: as §2
[14] = Cytotoxicity against mouse RAW264.7 cells assessed as growth inhibition at 50 ug/mL after 120 hrs by MTT assay relative to control; format: cell-based; details: read-out: GI
Method in brief: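 RAW 264.7 mouse macrophages were seeded at 25,000 cells/well and left to attach overnight. Compound in DMSO was added from a 200× concentrate, in duplicate wells, to a 50 μg/mL test level; DMSO served as control. Exposure 120 h at 37°C in 5% CO₂. MTT (4 mg/mL in PBS) was added for 4 h, formazan dissolved in DMSO, and absorbance read at 560 nm. Viability expressed as % of untreated cells, mean ± SE of at least three independent experiments.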

[15] = test system: Staphylococcus aureus; assay: Antibacterial activity against Staphylococcus aureus MRSA198 clinical isolate-3 measured after 18 to 20 hrs by microbroth dilution method; format: functional; details: MRSA198 isolate-3
[16] = test system: Staphylococcus aureus; assay: Antibacterial activity against Staphylococcus aureus MRSA198 clinical isolate-1 measured after 18 to 20 hrs by microbroth dilution method; format: functional; details: MRSA198 isolate-1
[17] = test system: Salmonella typhimurium; assay: Antibacterial activity against Salmonella typhimurium ATCC 14028 measured after 18 to 20 hrs by microbroth dilution method; format: functional, Salmonella enterica subsp. enterica serovar Typhimurium; details: Salmonella enterica; method in brief: as §2
[18] = test system: Candida albicans; assay: Antifungal activity against Candida albicans ATCC 1905 after 24 to 48 hrs by broth microdilution method; format: functional
[19] = test system: Candida albicans; assay: Antifungal activity against Candida albicans ATCC 1912 after 24 to 48 hrs by broth microdilution method; format: functional
[20] = test system: Candida albicans; assay: Antifungal activity against Candida albicans SUCC 2303 after 24 to 48 hrs by broth microdilution method; format: functional
[21] = test system: Candida albicans; assay: Antifungal activity against Candida albicans SUCC 625 after 24 to 48 hrs by broth microdilution method; format: functional
[22] = test system: Aspergillus flavus; assay: Antifungal activity against Aspergillus flavus ATCC 64025 after 24 to 48 hrs by broth microdilution method; format: functional
[23] = Antioxidant activity assessed as DPPH radical scavenging activity measured after 30 mins by spectrophotometric method; format: functional

Compound	MIC [1] [µM]	MIC [4] [µM]	MIC [5] [µM]	MIC [6] [µM]	MIC [7] [µM]	MIC [8] [µM]	MIC [9] [µM]	MIC [10] [µM]	MIC [11] [µM]	MIC [12] [µM]	MIC [13] [µM]	inhibition at 120 h, 50 ug/mL [14] [%]	MIC [15] [µM]	MIC [16] [µM]	MIC [17] [µM]	other results
OC(Cn1cncn1)(Cn1cncn1)c1ccc(F)cc1F [FLUCONAZOLE]	0.78 (≈ 0.239 µg/mL)	0.78 (≈ 0.239 µg/mL)	0.78 (≈ 0.239 µg/mL)	1.56 (≈ 0.478 µg/mL)												MIC [2]: 12.5 µg/mL (≈ 40.8 µM); MIC [3]: 12.5 µg/mL (≈ 40.8 µM)
CC(=O)OC[C@H]1O[C@@H](n2cc(COc3ccc4c(c3)OC(N)=C(C#N)C4c3ccc(Br)cc3)nn2)[C@H](OC(C)=O)[C@@H](OC(C)=O)[C@@H]1OC(C)=O (some centres undefined)	200 (≈ 151 µg/mL)	1.56 (≈ 1.18 µg/mL)	3.12 (≈ 2.35 µg/mL)	3.12 (≈ 2.35 µg/mL)	200 (≈ 151 µg/mL)	25 (≈ 18.9 µg/mL)	100 (≈ 75.5 µg/mL)	25 (≈ 18.9 µg/mL)	200 (≈ 151 µg/mL)	12.5 (≈ 9.43 µg/mL)	100 (≈ 75.5 µg/mL)	25.3	12.5 (≈ 9.43 µg/mL)	12.5 (≈ 9.43 µg/mL)	200 (≈ 151 µg/mL)	
CC(=O)OC[C@H]1O[C@@H](n2cc(COc3ccc4c(c3)OC(N)=C(C#N)C4c3ccc(Cl)cc3)nn2)[C@H](OC(C)=O)[C@@H](OC(C)=O)[C@@H]1OC(C)=O (some centres undefined)	25 (≈ 17.8 µg/mL)	1.56 (≈ 1.11 µg/mL)	6.25 (≈ 4.44 µg/mL)	50 (≈ 35.5 µg/mL)	12.5 (≈ 8.88 µg/mL)	3.12 (≈ 2.22 µg/mL)	1.56 (≈ 1.11 µg/mL)	50 (≈ 35.5 µg/mL)	400 (≈ 284 µg/mL)	200 (≈ 142 µg/mL)	200 (≈ 142 µg/mL)	25.1	100 (≈ 71 µg/mL)	200 (≈ 142 µg/mL)	12.5 (≈ 8.88 µg/mL)	
N#CC1=C(N)Oc2ccc3ccccc3c2C1c1ccccc1 (centres undefined)																MIC [18]: > 1 µg/mL; MIC [19]: > 1 µg/mL; MIC [20]: > 1 µg/mL; MIC [21]: > 1 µg/mL; MIC [22]: > 1 µg/mL
Cc1cc(C(C)(C)C)c(O)c(C(C)(C)C)c1 [BUTYLATED HYDROXYTOLUENE]																IC50 [23]: 16.47 µg/mL (≈ 74.7 µM)
COc1cccc(C2C(C#N)=C(N)Oc3cc(OCc4cn([C@@H]5O[C@H](COC(C)=O)[C@@H](OC(C)=O)[C@H](OC(C)=O)[C@H]5OC(C)=O)nn4)ccc32)c1OC (some centres undefined)	25 (≈ 18.4 µg/mL)	200 (≈ 147 µg/mL)	100 (≈ 73.6 µg/mL)	25 (≈ 18.4 µg/mL)	25 (≈ 18.4 µg/mL)	12.5 (≈ 9.2 µg/mL)	200 (≈ 147 µg/mL)	12.5 (≈ 9.2 µg/mL)	12.5 (≈ 9.2 µg/mL)	12.5 (≈ 9.2 µg/mL)	25 (≈ 18.4 µg/mL)	31.1	12.5 (≈ 9.2 µg/mL)	12.5 (≈ 9.2 µg/mL)	12.5 (≈ 9.2 µg/mL)	
COc1ccccc1C1C(C#N)=C(N)Oc2cc(OCc3cn([C@@H]4O[C@H](COC(C)=O)[C@@H](OC(C)=O)[C@H](OC(C)=O)[C@H]4OC(C)=O)nn3)ccc21 (some centres undefined)	400 (≈ 282 µg/mL)	100 (≈ 70.6 µg/mL)	200 (≈ 141 µg/mL)	1.56 (≈ 1.1 µg/mL)	3.12 (≈ 2.2 µg/mL)	3.12 (≈ 2.2 µg/mL)	400 (≈ 282 µg/mL)	50 (≈ 35.3 µg/mL)		400 (≈ 282 µg/mL)	6.25 (≈ 4.41 µg/mL)	22.1	200 (≈ 141 µg/mL)	400 (≈ 282 µg/mL)	6.25 (≈ 4.41 µg/mL)	
CC(=O)OC[C@H]1O[C@@H](n2cc(COc3ccc4c(c3)OC(N)=C(C#N)C4c3cccc(Cl)c3)nn2)[C@H](OC(C)=O)[C@@H](OC(C)=O)[C@@H]1OC(C)=O (some centres undefined)	200 (≈ 142 µg/mL)	3.12 (≈ 2.22 µg/mL)	12.5 (≈ 8.88 µg/mL)	12.5 (≈ 8.88 µg/mL)	3.12 (≈ 2.22 µg/mL)	25 (≈ 17.8 µg/mL)	6.25 (≈ 4.44 µg/mL)	1.56 (≈ 1.11 µg/mL)	6.25 (≈ 4.44 µg/mL)	6.25 (≈ 4.44 µg/mL)	12.5 (≈ 8.88 µg/mL)	17.2	1.56 (≈ 1.11 µg/mL)	3.12 (≈ 2.22 µg/mL)	6.25 (≈ 4.44 µg/mL)	
CCOC(=O)c1cc2ccc(OCc3cn(Cc4ccc(F)cc4)nn3)cc2oc1=O																MIC [2]: 12.5 µg/mL (≈ 29.5 µM); MIC [3]: 25 µg/mL (≈ 59 µM)
CCOC(=O)c1cc2ccc(OCc3cn(Cc4ccc([N+](=O)[O-])cc4)nn3)cc2oc1=O																IC50 [23]: 15 µg/mL (≈ 33.3 µM)
COc1ccc(C2C(C#N)=C(N)Oc3cc(OCc4cn([C@@H]5O[C@H](COC(C)=O)[C@@H](OC(C)=O)[C@H](OC(C)=O)[C@H]5OC(C)=O)nn4)ccc32)cc1OC (some centres undefined)	3.12 (≈ 2.3 µg/mL)	25 (≈ 18.4 µg/mL)	6.25 (≈ 4.6 µg/mL)	200 (≈ 147 µg/mL)	25 (≈ 18.4 µg/mL)	12.5 (≈ 9.2 µg/mL)	6.25 (≈ 4.6 µg/mL)	25 (≈ 18.4 µg/mL)	25 (≈ 18.4 µg/mL)	50 (≈ 36.8 µg/mL)	1.56 (≈ 1.15 µg/mL)	21.9	50 (≈ 36.8 µg/mL)	25 (≈ 18.4 µg/mL)	400 (≈ 294 µg/mL)	
CC(=O)OC[C@H]1O[C@@H](n2cc(COc3ccc4c(c3)OC(N)=C(C#N)C4c3ccccc3)nn2)[C@H](OC(C)=O)[C@@H](OC(C)=O)[C@@H]1OC(C)=O (some centres undefined)	100 (≈ 67.6 µg/mL)	12.5 (≈ 8.45 µg/mL)	100 (≈ 67.6 µg/mL)	6.25 (≈ 4.22 µg/mL)	400 (≈ 270 µg/mL)	200 (≈ 135 µg/mL)	400 (≈ 270 µg/mL)	200 (≈ 135 µg/mL)	400 (≈ 270 µg/mL)	400 (≈ 270 µg/mL)	25 (≈ 16.9 µg/mL)	22.9	200 (≈ 135 µg/mL)	400 (≈ 270 µg/mL)	3.12 (≈ 2.11 µg/mL)	
